Source: ChEMBL document CHEMBL4665761, “Optimizing the Benefit/Risk of Acetyl-CoA Carboxylase Inhibitors through Liver Targeting” (J Med Chem, 2020)

Key:
[1] = Ratio of drug uptake in Wistar-Hannover rat unbound liver to plasma concentration at 30 mg/kg, po after 6 hrs by LC/MS-MS analysis; type: ADME, organism-based; conditions: other tissue
Summary of the method: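 Male Wistar-Hannover rats (n = 2 or 3) dosed orally as a suspension in 0.5% methyl cellulose with 0.1% Tween 80. Plasma and liver sampled 6 h post-dose. Kp is total liver/plasma; Kpu,u uses unbound fractions from equilibrium dialysis of plasma and liver.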

[2] = Cmax in Wistar-Hannover rat plasma at 4 mg/kg, po and measured up to 24 hrs by LC/MS-MS analysis; type: ADME, organism-based; parameters: route oral, dose 4 mg/kg, time <=24
[3] = AUC (0 to 24 hrs) in Wistar-Hannover rat plasma at 4 mg/kg, po and measured up to 24 hrs by LC/MS-MS analysis; type: ADME, organism-based; parameters: route oral, dose 4 mg/kg, time <=24
Summary of the method: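 Male Wistar-Hannover rats (240–350 g), housed singly after 1 week of acclimation, were dosed orally. AUC0–24 came from plasma concentration–time data by the linear trapezoidal rule, averaged for n = 2. Lower detection limit was 1 ng/mL.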

[4] = molecular target: Acetyl-CoA carboxylase 1 (Rattus norvegicus, UniProt P11497); assay: Inhibition of rat ACC1 using acetyl-CoA as substrate incubated for 20 mins in presence of [14C]O3 by liquid scintillation counting method
Summary of the method: (§1)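 Radioenzymatic assay with purified ACC isozymes, measuring [14C]-bicarbonate incorporation into [14C]-malonyl-CoA. Mode of inhibition taken from substrate concentration-dependence experiments varying ATP or carbonate. IC50 dose-response run at saturating ATP.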

[5] = Drug uptake in Wistar-Hannover rat assessed as plasma concentration at 10 mg/kg, po after 6 hrs by LC/MS-MS analysis; type: ADME, organism-based
Summary of the method: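 Male Wistar-Hannover rats, n = 2 or 3, given an oral suspension in 0.5% methyl cellulose with 0.1% Tween 80; one compound was dosed as the HCl salt. Total plasma and liver concentrations were measured 6 h post-dose. Kp = liver/plasma total concentration. Kpu,u uses fu values from equilibrium dialysis.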

[6] = Inhibition of DNL in Sprague-Dawley rat assessed as reduction in DNL level in bone marrow at 300 mg/kg, po pretreated with 1 hr followed by [14C]-acetate treatment and measured after 1 hr relative to control; type: functional; conditions: time 2 hrs
Summary of the method: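 Sprague-Dawley rats given single oral doses of 0.03–300 mg/kg in 0.5% methyl cellulose vehicle, n = 16 per dose. Read-out is incorporation of 14C-acetate into lipids in liver, bone marrow and lung, measured at 2 h post-dose relative to vehicle. Data are mean ± SEM. EC50 is reported with a 95% confidence interval.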

[7] = molecular target: Cytochrome P450 1A2 (Homo sapiens, UniProt P05177); assay: inhibition of CYP1A2 in human liver microsomes; type: ADME
[8] = molecular target: Organic anion transporter 3 (Homo sapiens, UniProt Q8TCC7); assay: Inhibition of human SLC22A8 expressed in HEK293 cells in presence of para-aminohippuric acid/metformin; type: cell-based
[9] = molecular target: OATP2B1 (Homo sapiens, UniProt O94956); assay: Substrate activity at human OATP2B1 stably expressed in HEK293 cells assessed as ratio of total to passive cellular uptake at 1 uM incubated for 0.5 to 4 mins by LC/MS-MS analysis; type: cell-based; conditions: HEK293 cells stably expressing human OATP2B1, time 0.5-4 min
Summary of the method: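 HEK293 cells stably transfected with the transporter, plus wild-type cells, grown to confluence in DMEM with 10% heat-inactivated FBS and 5 µg/mL blasticidin. Washed with HBSS/20 mM HEPES, pH 7.4, then incubated with compound at 37 °C for 0.5–4.0 min. Cells washed ice-cold, lysed in MeOH for LC-MS/MS, uptake normalized to BCA protein. Ratio = transfected/wild-type uptake, averaged over time points.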

[10] = molecular target: Acetyl-CoA carboxylase 1 (Homo sapiens, UniProt Q13085); assay: Uncompetitive inhibition of human ACC1 incubated for 15 mins in presence of ATP by Line weaver-Burk plot analysis; summary of the method: as §1
[11] = Drug uptake in human hepatocytes assessed as active uptake intrinsic clearance at 1 uM up to 15 mins by LC-MS/MS analysis; type: ADME, cell-based, Hepatocyte; conditions: 0.25 h
[12] = test system: Rattus norvegicus; assay: Effect on triglyceride accumulation in Sprague-Dawley rat high fat dietary model at 1 mg/kg, po assessed as reduction in triglyceride level after 42 days by XPT clinical analyzer; type: functional; parameters: scale not given: the % may be the effect or the level left; conditions: time 42 day
Summary of the method: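 High-fat-diet-fed Sprague-Dawley rats dosed orally for 42 days, with chow-fed and vehicle controls, n = 10 per group. Read-out is hepatic triglyceride, reported as mean ± SEM.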

[13] = molecular target: Cytochrome P450 2C19 (Homo sapiens, UniProt P33261); assay: inhibition of CYP2C19 in human liver microsomes; type: ADME
[14] = molecular target: Cytochrome P450 2B6 (Homo sapiens, UniProt P20813); assay: inhibition of CYP2B6 in human liver microsomes; type: ADME
[15] = Fraction unbound in monkey plasma by equilibrium dialysis method; type: ADME, cell-free, Macaca mulatta; conditions: rhesus monkey
Summary of the method: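 Fraction unbound in plasma and liver tissue was determined by equilibrium dialysis.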

[16] = AUC (0 to 24 hrs) in cynomolgus monkey plasma at 1 mg/kg, iv and measured up to 72 hrs by LC/MS-MS analysis; type: ADME, organism-based, Macaca fascicularis; parameters: route intravenous, dose 1 mg/kg, time <=72
Summary of the method: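 Cynomolgus monkeys received an IV solution of the tris salt in 2% N-methylpyrrolidone and 98% sulfobutylether-β-cyclodextrin (12.5%) in 50 mM TRIS buffer, pH 8.0. AUC0–24 came from plasma concentration–time data by the linear trapezoidal rule, averaged for n = 2.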

[17] = molecular target: Solute carrier family 22 member 6 (Homo sapiens, UniProt Q4U2R8); assay: Inhibition of human SLC22A6 expressed in HEK293 cells in presence of para-aminohippuric acid/metformin; type: cell-based
Solute carrier family 22 member 6, sequence (Q4U2R8 whole entry): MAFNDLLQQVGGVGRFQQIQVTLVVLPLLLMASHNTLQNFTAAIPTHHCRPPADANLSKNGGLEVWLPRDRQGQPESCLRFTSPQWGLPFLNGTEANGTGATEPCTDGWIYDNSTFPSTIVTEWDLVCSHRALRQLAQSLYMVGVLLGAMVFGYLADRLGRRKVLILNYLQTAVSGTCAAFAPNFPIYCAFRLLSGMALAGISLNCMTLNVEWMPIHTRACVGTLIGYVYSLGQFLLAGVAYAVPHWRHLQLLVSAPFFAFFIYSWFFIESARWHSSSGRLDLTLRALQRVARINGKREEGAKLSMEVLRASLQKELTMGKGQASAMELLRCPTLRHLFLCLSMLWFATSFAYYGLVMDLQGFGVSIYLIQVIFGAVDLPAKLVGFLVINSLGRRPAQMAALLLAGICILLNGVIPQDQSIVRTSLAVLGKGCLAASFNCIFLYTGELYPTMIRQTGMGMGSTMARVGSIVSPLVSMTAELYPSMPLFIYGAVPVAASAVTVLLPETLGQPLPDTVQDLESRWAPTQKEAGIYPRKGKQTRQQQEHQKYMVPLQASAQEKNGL

Organic anion transporter 3, sequence (Q8TCC7 whole entry): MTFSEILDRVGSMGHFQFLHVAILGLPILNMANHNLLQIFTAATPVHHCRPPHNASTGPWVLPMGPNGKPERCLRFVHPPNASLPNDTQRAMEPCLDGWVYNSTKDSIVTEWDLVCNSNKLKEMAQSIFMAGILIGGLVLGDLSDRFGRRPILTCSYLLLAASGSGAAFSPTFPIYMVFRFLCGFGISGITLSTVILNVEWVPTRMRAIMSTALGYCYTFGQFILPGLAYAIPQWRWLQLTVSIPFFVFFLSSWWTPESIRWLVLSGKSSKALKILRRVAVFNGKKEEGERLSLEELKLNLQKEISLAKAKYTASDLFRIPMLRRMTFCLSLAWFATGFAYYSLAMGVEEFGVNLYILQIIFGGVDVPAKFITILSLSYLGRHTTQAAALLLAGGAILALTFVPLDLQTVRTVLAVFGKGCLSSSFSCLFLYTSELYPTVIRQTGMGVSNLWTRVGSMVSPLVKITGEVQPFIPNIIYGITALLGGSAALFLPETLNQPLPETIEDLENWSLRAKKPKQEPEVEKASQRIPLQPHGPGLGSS
OATP2B1, sequence (O94956 whole entry): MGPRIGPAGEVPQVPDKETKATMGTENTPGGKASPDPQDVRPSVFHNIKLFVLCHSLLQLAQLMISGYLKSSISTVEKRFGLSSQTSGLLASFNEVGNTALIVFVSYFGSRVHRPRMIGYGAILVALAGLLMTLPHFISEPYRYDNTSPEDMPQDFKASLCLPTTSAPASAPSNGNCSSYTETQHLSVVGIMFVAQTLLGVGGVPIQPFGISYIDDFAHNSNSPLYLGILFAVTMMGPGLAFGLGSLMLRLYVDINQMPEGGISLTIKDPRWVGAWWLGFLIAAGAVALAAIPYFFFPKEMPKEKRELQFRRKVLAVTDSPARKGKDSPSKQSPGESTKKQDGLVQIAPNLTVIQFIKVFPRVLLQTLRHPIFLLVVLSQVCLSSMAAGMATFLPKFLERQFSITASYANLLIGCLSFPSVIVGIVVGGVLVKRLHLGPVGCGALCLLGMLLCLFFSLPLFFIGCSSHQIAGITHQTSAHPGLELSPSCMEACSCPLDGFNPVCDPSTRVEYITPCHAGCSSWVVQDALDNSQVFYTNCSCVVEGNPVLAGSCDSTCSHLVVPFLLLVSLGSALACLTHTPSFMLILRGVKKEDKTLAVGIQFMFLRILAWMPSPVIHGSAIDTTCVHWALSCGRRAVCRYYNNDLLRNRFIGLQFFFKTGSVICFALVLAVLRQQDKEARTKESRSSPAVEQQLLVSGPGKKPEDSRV
Cytochrome P450 2C19, sequence (P33261 whole entry): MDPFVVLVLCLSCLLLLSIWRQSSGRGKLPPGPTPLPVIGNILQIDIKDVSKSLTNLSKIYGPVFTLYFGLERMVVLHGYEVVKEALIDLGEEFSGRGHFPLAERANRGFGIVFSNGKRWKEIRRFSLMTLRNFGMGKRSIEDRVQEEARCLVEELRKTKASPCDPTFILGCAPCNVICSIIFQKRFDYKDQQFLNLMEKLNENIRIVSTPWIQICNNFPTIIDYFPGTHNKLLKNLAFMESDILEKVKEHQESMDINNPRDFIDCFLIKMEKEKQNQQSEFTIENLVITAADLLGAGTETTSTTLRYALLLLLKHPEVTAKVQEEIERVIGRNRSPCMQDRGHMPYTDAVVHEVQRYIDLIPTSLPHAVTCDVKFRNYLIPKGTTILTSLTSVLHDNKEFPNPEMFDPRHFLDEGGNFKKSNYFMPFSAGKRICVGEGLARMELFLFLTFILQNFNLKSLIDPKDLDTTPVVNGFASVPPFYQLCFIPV
Cytochrome P450 1A2, sequence (P05177 whole entry): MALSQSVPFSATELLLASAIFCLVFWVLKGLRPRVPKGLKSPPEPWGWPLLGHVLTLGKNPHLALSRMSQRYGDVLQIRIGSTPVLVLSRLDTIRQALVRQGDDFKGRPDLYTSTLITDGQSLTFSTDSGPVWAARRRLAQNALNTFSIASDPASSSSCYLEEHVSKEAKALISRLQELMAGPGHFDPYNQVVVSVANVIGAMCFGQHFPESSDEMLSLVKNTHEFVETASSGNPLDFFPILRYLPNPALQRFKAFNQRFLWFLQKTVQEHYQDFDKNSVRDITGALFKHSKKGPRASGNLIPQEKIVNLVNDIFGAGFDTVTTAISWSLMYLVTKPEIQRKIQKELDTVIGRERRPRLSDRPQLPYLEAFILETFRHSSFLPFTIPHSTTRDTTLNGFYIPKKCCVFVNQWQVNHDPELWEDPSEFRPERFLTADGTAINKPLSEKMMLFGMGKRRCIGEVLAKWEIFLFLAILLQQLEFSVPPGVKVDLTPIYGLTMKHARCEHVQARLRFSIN
Cytochrome P450 2B6, sequence (P20813 whole entry): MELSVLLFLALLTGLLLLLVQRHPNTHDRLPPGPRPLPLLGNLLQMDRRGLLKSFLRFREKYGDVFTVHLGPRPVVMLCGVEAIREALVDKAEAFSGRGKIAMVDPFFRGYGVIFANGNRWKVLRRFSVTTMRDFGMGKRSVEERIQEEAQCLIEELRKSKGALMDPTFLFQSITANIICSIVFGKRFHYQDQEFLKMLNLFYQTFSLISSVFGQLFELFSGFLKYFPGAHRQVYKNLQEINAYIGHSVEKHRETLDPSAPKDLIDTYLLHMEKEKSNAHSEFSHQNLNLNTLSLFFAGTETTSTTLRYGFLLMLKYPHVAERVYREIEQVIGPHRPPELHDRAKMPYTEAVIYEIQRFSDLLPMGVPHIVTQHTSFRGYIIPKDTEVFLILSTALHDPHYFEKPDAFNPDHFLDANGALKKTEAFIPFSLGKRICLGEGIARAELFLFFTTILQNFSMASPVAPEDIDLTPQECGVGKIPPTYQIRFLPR

| Compound | Ratio [1] | Cmax [2] [ng/mL] | AUC(0-t) [3] [ng·h/mL] | IC50 [4] [nM] | concentration at 6 h [5] [ng/mL] | inhibition in vivo at 300 mg/kg [6] [%] | IC50 [7] [µM] | IC50 [8] [µM] | uptake ratio at 1 µM [9] | IC50 [10] [nM] | CLH [11] [µL/min/mg] | Activity [12] [%] | IC50 [13] [µM] | IC50 [14] [µM] | fraction unbound [15] | AUC(0-t) [16] [ng·h/mL] | IC50 [17] [µM] |
| --- | --- | --- | --- | --- | --- | --- | --- | --- | --- | --- | --- | --- | --- | --- | --- | --- | --- |
| COc1cc(C(=O)N2CCC3(CC2)CC(=O)c2nn(C(C)(C)C)cc2O3)cc(-c2ccc(C(=O)O)cc2)n1 | 376 | 53.9 | 322 | – | – | – | – | – | – | – | – | – | – | – | – | – | – |
| COc1cc(C(=O)N2CCC3(CC2)CC(=O)c2c(cnn2C(C)C)C3)cc(-c2ccc(C(=O)O)cc2)n1 [CLESACOSTAT] | – | – | – | 7.53 | 314 | 33 | > 50 | > 30 | 7 | 12.4 | 24 | 30 | > 50 | > 50 | 0.00956 | 14000 | > 30 |
